ChEMBL document CHEMBL3352408, “Karwinaphthopyranones from the fruits of Karwinskia parvifolia and their cytotoxic activities” (J Nat Prod, 2014)

What was measured:
[1] = Cytotoxicity against human HCT15 cells after 72 hrs by MTT assay; type: functional, cell-based; conditions: HCT-15, 72 h
Method in brief: (§1)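 MTT read-out of cell viability, with etoposide as positive control. Cell origins: A549, human lung carcinoma; HeLa, cervical cancer; ZR-7530, breast cancer; HCT-15, colon cancer; U373, brain cancer; Hep G2, liver cancer. Potency reported as half-maximal growth inhibitory concentration (IC50).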

[2] = Cytotoxicity against human ZR-7530 cells after 72 hrs by MTT assay; type: functional, cell-based; conditions: ZR-75-30, 72 h; method in brief: as §1
A549 = assay: Cytotoxicity against human A549 cells after 72 hrs by MTT assay; type: functional, cell-based; conditions: A549, 72 h; method in brief: as §1
[3] = Cytotoxicity against human U373 cells after 72 hrs by MTT assay; type: functional, cell-based, U-373MG ATCC; conditions: U373 MG; method in brief: as §1
HepG2 = assay: Cytotoxicity against human HepG2 cells after 72 hrs by MTT assay; type: functional, cell-based; conditions: HepG2, 72 h; method in brief: as §1
HeLa = assay: Cytotoxicity against human HeLa cells after 72 hrs by MTT assay; type: functional, cell-based; method in brief: as §1

Compound: COc1cc([C@@H]2c3cc4c(cc3[C@@H](O[C@@H]3O[C@@H]5CO[C@@H](C)O[C@H]5[C@H](O)[C@H]3O)[C@H]3COC(=O)[C@H]23)OCO4)cc(OC)c1O [ETOPOSIDE]
- IC50 [1]: 4.6 µM
- IC50 [2]: 2.5 µM
- IC50 (A549): 9.3 µM
- IC50 [3]: 8.5 µM
- IC50 (HepG2): 3.6 µM
- IC50 (HeLa): 3.4 µM

Compound: Cc1cc(O)c2c(c1)Cc1ccc(C3c4cccc(O)c4C(=O)c4c(O)cc(C)cc43)c(O)c1C2=O (stereo unspecified)
- IC50 [1]: > 10 µM
- IC50 [2]: 9.6 µM
- IC50 (A549): > 10 µM
- IC50 [3]: > 10 µM
- IC50 (HepG2): > 10 µM
- IC50 (HeLa): > 10 µM

Compound: COc1cc(C)cc2c1C(=O)c1c(O)cccc1C2=O
- IC50 [1]: > 10 µM
- IC50 [2]: > 10 µM
- IC50 (A549): > 10 µM
- IC50 [3]: > 10 µM
- IC50 (HepG2): 9.3 µM
- IC50 (HeLa): > 10 µM

Compound: C[C@@]1(O)CC(=O)c2c(cc3ccc(-c4c5c(c(O)c6c(O)cccc46)C(=O)C[C@@](C)(O)C5)c(O)c3c2O)C1
- IC50 [1]: 4.9 µM
- IC50 [2]: 5.8 µM
- IC50 (A549): > 10 µM
- IC50 [3]: > 10 µM
- IC50 (HepG2): > 10 µM
- IC50 (HeLa): 4.9 µM

Compound: COc1cccc2c1C(=O)C1=C(C[C@H](C)O[C@@H]1C)C2(OC)c1ccc2cc3c(c(O)c2c1O)C(=O)C[C@@](C)(O)C3 (stereo partly specified)
- IC50 [1]: 4.6 µM
- IC50 [2]: 5.5 µM
- IC50 (A549): > 10 µM
- IC50 [3]: > 10 µM
- IC50 (HepG2): 4.6 µM
- IC50 (HeLa): > 10 µM

Compound: COc1cc(OC)c2c(O)c(C(C)=O)c(C)cc2c1
- IC50 [1]: > 10 µM
- IC50 [2]: > 10 µM
- IC50 (A549): > 10 µM
- IC50 [3]: > 10 µM
- IC50 (HepG2): 9.6 µM
- IC50 (HeLa): > 10 µM
